Assay outcomes deposited in PubChem BioAssay by The Scripps Research Institute Molecular Screening Center.
An excerpt weighted towards active compounds, which were near 2% of everything screened.
FID counter = fluorescent intercalator displacement, NS3 helicase counter-screen; DNA fluorescent intercalator displacement, fluorescence; inhibition, % at 7.9 µM; 290,000 tested, 0.17% active; AID 1845; in the data active = inhibition above about 37%;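 also: 0% = vehicle and 100% = reference compound; higher means more ethidium bromide displaced from hairpin DNA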
NS3 helicase inh = inhibitors of Hepatitis C virus NS3 helicase. NS3 helicase DNA unwinding, Cy5 molecular beacon fluorescence. inhibition, % at 10.9 µM. 290,000 tested, 0.56% active. AID 1800;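 active = inhibition above the mean of all tested compounds plus 3 SD, set per campaign, cut at about 35% in these data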;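 also: 0% = DMSO wells and 100% = thioflavine S control wells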
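Compound dosing – single dose, 10.9 µM nominal final, DMSO 0.8% final · System – NS3 helicase fragment of HCV · Buffer or medium – MOPS pH 6.5, MgCl2, DTT, Tween20, BSA · Signal – Cy5 beacon fluorescence read at start and 1 h · Also added – annealed dual-labelled DNA beacon duplex, ATP-started · Schedule – 1 h at 25 °C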
ZTA counter = ZTA (EBV) inhibition in EBNA-1 counter-screen; ZTA-DNA binding, fluorescence polarization; inhibition, % at 11 µM; 320,000 tested, 0.15% active; in the data active = inhibition above about 33%
EBNA-1 inh = blocks EBNA-1 binding to DNA. EBNA-1 DNA binding, fluorescence polarization. inhibition, % at 14.8 µM. 300,000 tested, 0.34% active. AID 1950; in the data active = inhibition above about 28%
GPR7 antag = human neuropeptides B/W receptor 1 antagonism. GPR7-expressing cells, fluorescence antagonist assay. inhibition, % at 4.4 µM. 290,000 tested, 1.1% active. P48145. AID 1861; in the data active = inhibition above about 16%, passing the limit was not always enough;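 also: cells stimulated with the agonist NPW; 0% = agonist with vehicle and 100% = vehicle without agonist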
Target sequence (P48145 whole entry, looked up): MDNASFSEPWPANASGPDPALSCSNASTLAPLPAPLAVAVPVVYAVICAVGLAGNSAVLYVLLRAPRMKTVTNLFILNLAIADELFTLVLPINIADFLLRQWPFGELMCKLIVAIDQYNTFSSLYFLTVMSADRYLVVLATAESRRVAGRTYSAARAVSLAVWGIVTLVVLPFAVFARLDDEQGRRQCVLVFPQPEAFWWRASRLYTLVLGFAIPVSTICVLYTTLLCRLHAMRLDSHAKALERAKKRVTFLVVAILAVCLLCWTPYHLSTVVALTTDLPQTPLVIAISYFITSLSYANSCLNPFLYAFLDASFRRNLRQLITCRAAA
ZTA inh confirm = confirmation of Epstein-Barr virus ZTA DNA binding inhibitors. shares compounds with ZTA counter. Zta-ZRE DNA binding, fluorescence polarization. inhibition, % at 11.1 µM. 320 tested, 30% active;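 active = mean inhibition across triplicate runs above the hit threshold derived for the original primary screen, cut at about 33% in these data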;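 also: 0% = Zta with DMSO and 100% = wells lacking Zta protein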
EBNA-1 counter = counter-screen for ZTA inhibitors: EBNA-1 DNA binding inhibition; shares compounds with ZTA counter; fluorescence polarization; inhibition, % at 14.8 µM; 320 tested, under 10 active; call rule not given here
Numbers without * were called inactive; . = no result shown.

SMILES	FID counter	NS3 helicase inh	ZTA counter	EBNA-1 inh	GPR7 antag	ZTA inh confirm	EBNA-1 counter
COc1cc(NC(=O)c2csc(N)n2)cc(C(=O)Nc2cccc(C(F)(F)F)c2)c1	.	.	41.2*	7.3	.	6.0	-3.8
O=C(CCCCCN1C(=O)CCC1=O)Nc1ccc2c(c1)OCCO2	-10.1	3.8	34.1*	-11.5	-7.5	0.7	-1.2
Cc1ccc(-n2nc(C(=O)NCc3ccco3)c3c4ccccc4n(C)c3c2=O)cc1	-11.6	-1.0	45.4*	15.5	-4.9	0.7	22.4
Fc1ccc(/C=N/NC2=Nc3cccc4cccc2c34)cc1	-7.6	-25.2	179.3*	0.4	-11.0	-3.0	4.0
Cc1ccc(OCCN(C)C(=O)C2CCC(=O)N(CCCN3CCCC3=O)C2)cc1 (stereo unspecified)	-28.1	5.6	0.1	-0.5	-17.4	.	.
Cc1ccc(NC(=O)c2ccc(-n3cccn3)c([N+](=O)[O-])c2)cc1	4.7	3.2	15.2	4.4	-6.9	.	.
C#CCOCCOCCOCCNc1nc(N2CCN(C(=O)CCCCCCCCCCNC(=O)[C@H](CCCCN)n3cc(C)nn3)CC2)nc(N2CCN(C(=O)CCCCCCCCCCNC(=O)[C@H](CCCN=C(N)N)n3cc(C[C@@H](C)CC)nn3)CC2)n1	.	.	51.1*	-1.6	.	47.4*	-2.6
COc1ccccc1OCC(=O)Nc1c2c(nn1-c1ccc(C)cc1)CS(=O)(=O)C2	.	.	11.3	-0.7	.	.	.
Cc1ccc(C(=O)Nc2ccccc2N2CCOCC2)cc1S(=O)(=O)N1CCOCC1	.	.	5.0	.	.	.	.
COc1ccc(OC)c(S(=O)(=O)Nc2cc(C)on2)c1	-5.0	4.8	0.9	1.1	-13.0	.	.
COc1ccc(NC(=O)CCN2CCCC(C)C2)cc1 (stereo unspecified)	-1.1	4.4	52.4*	5.0	-9.4	0.6	-9.8
COc1ccc(CCNC(=O)C2c3ccccc3C(=O)N2CCC(C)C)cc1OC (stereo unspecified)	-25.5	2.5	74.7*	-17.9	13.5	-6.2	5.0
O=C(CSc1nc(=O)n(CCCN2CCOCC2)c2c1CCC2)Nc1cccc(F)c1	.	.	-9.5	-2.6	.	.	.
O=C(NCc1ccccn1)C(=O)NCC1OCCCN1S(=O)(=O)c1cc(F)ccc1F (stereo unspecified)	-13.1	7.9	8.2	3.4	-5.5	.	.
CC1CCCC(NC(=O)COC(=O)c2cccc(S(=O)(=O)N3CCCCC3)c2)C1C (stereo unspecified)	.	.	40.8*	.	.	0.3	7.6
Cc1ccc(S(=O)(=O)NCCC(=O)Nc2ccc(S(=O)(=O)NC(C)C)cc2)cc1	-14.6	-6.7	1.3	8.4	-10.6	.	.
CCCC(=O)Nc1ccc2oc(-c3cccnc3)nc2c1	-8.5	-3.6	44.8*	-6.7	6.9	1.9	-4.7
Cc1cc(C(=O)COC(=O)c2ccc(O)cc2O)c(C)n1C(C)C	.	.	-18.7	.	.	.	.
CCOC(=O)/C(N=Nc1c(C)n(C)n(-c2ccccc2)c1=O)=C(\C)O	-5.7	-0.8	-4.5	-11.0	0.5	.	.
C#CCOCCOCCOCCNc1nc(N2CCN(C(=O)CCCCCCCCCCNC(=O)[C@H](CCCCN)n3cc(C)nn3)CC2)nc(N2CCN(C(=O)CCCCCCCCCCNC(=O)[C@@H]([C@H](C)O)n3cc(C)nn3)CC2)n1	.	.	39.9*	11.9	.	3.2	1.9
Cc1ccc(C(C)C)c(OCC(=O)OCC(=O)NC2CCS(=O)(=O)C2)c1 (stereo unspecified)	.	.	-0.8	3.2	.	.	.
Cc1ccc(S(=O)(=O)/N=C(/Nc2ccc(O)c(C(=O)O)c2)c2ccccc2)cc1	.	.	17.0	.	.	.	.
NCCSc1c(-c2ccc(Cl)cc2)[nH]c2ccccc12	17.4	-70.0	-1.4	-9.1	20.1	.	.
CC(C(=O)OCC(=O)c1ccc(Br)cc1)N1C(=O)C2C3C=CC(C3)C2C1=O (stereo unspecified)	-28.9	-1.0	35.6*	-2.1	-2.8	-8.1	-5.5
COc1cc(C)c2c(c1C=O)Oc1c(c(C)c(O)c3c1C(O)OC3=O)OC2=O (stereo unspecified)	-20.3	30.1	66.6*	-5.4	-23.0	62.6*	11.3
SMILES	FID counter	NS3 helicase inh	ZTA counter	EBNA-1 inh	GPR7 antag	ZTA inh confirm	EBNA-1 counter
c1coc(-c2nnc(-c3ccco3)nn2)c1	-1.9	35.0	36.6*	5.4	-2.3	33.3*	-7.8
O=C(CN1C(=O)/C(=C/c2ccco2)SC1=S)Nc1ccc(C(=O)O)c(O)c1	25.8	27.3	56.5*	12.0	-8.8	19.1	-5.0
CCOC(=O)N=S(=O)(Oc1ccc([N+](=O)[O-])cc1)c1ccc(Cl)cc1 (stereo unspecified)	-5.0	-4.9	0.1	-0.5	-0.4	.	.
CN(C)C(=O)CCCCCCCCC(=O)N(C)C	-3.8	-4.8	33.1*	7.6	-5.3	8.3	0.5
ClC1(Cl)CC1CSc1nnc(-c2ccncc2)o1 (stereo unspecified)	-8.3	6.0	-8.5	-20.5	9.3	.	.
COCCC(=O)N1CCC(Oc2ccc(C(=O)NCc3cccc(C)n3)cc2)CC1	-36.1	-2.0	-6.5	-11.2	-8.8	.	.
